# Experiments:
# [1] = target: T1, Cannabinoid receptor 2 (Rattus norvegicus) (UniProt Q9QZN9); assay: Agonist activity at recombinant rat CB2 receptor expressed in HEK293 cells assessed as increase in beta arrestin recruitment measured after 2 to 3 hrs by PathHunter assay relative to CP55940; format: functional, cell-based
# T1 sequence (whole entry): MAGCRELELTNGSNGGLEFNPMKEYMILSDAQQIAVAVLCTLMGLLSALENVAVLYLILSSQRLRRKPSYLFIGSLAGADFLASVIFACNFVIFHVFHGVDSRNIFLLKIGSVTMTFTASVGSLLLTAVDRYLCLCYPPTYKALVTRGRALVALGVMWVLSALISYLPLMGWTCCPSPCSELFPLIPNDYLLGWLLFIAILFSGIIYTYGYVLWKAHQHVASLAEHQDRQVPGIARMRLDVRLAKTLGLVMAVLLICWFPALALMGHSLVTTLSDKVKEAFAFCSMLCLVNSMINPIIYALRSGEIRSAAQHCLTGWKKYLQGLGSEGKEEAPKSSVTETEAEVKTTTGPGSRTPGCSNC
# In short: (§1)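 Beta-arrestin recruitment EC50 is the mean of three or more independent experiments (logSD < 0.4). Intrinsic activity (Emax) is expressed relative to CP-55,940 set at 100.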
# [2] = Half life in rat liver microsomes; format: ADME, microsome
# [3] = Half life in mouse liver microsomes; format: ADME, microsome
# [4] = Half life in human liver microsomes; format: ADME, microsome
# [5] = target: T2, Cannabinoid receptor 2 (Homo sapiens, UniProt P34972); assay: Agonist activity at recombinant human CB2 receptor expressed in HEK293 cells assessed as increase in beta arrestin recruitment measured after 2 to 3 hrs by PathHunter assay relative to CP55940; format: functional, cell-based
# [6] = target: T2, Cannabinoid receptor 2; assay: Agonist activity at recombinant human CB2 receptor expressed in HEK293 cells assessed as increase in beta arrestin recruitment measured after 2 to 3 hrs by PathHunter assay; format: functional, cell-based
# [7] = target: T3, Cannabinoid receptor 2 (Rattus norvegicus, UniProt Q9QZN9); assay: Agonist activity at recombinant rat CB2 receptor expressed in HEK293 cells assessed as increase in beta arrestin recruitment measured after 2 to 3 hrs by PathHunter assay; format: functional, cell-based
# T3 sequence (Q9QZN9 whole entry): T1 sequence (whole entry)
# [8] = target: T4, Cannabinoid receptor 1 (Homo sapiens, UniProt P21554); assay: Agonist activity at recombinant human CB1 receptor expressed in HEK293 cells assessed as increase in beta arrestin recruitment measured after 2 to 3 hrs by PathHunter assay; format: functional, cell-based
# [9] = target: Cannabinoid receptor 1 (Rattus norvegicus, UniProt P20272); assay: Agonist activity at recombinant rat CB1 receptor expressed in HEK293 cells assessed as increase in beta arrestin recruitment measured after 2 to 3 hrs by PathHunter assay; format: functional, cell-based
# [10] = target: T4, Cannabinoid receptor 1; assay: Agonist activity at recombinant human CB1 receptor expressed in HEK293 cells assessed as increase in beta arrestin recruitment measured after 2 to 3 hrs by PathHunter assay relative to CP55940; format: functional, cell-based; in short: as §1
# [11] = target: Cannabinoid receptor 1 (Rattus norvegicus) (UniProt P20272); assay: Agonist activity at recombinant rat CB1 receptor expressed in HEK293 cells assessed as increase in beta arrestin recruitment measured after 2 to 3 hrs by PathHunter assay relative to CP55940; format: functional, cell-based; in short: as §1
# [12] = test system: Rattus norvegicus; assay: Toxicity in Sprague-Dawley rat assessed as effect on locomotor activity up to 100 mg/kg, po; format: organism-based; conditions: in vivo
# [13] = test system: Rattus norvegicus; assay: Toxicity in Sprague-Dawley rat assessed as change in body temperature up to 100 mg/kg, po; format: organism-based; conditions: in vivo
# [14] = Ratio of drug level in brain to plasma in Sprague-Dawley rat at 3 mg/kg, po measured after 2 hrs; format: ADME, organism-based; conditions: brain and plasma, read-out: BPR
# [15] = target: T1, Cannabinoid receptor 2 (Rattus norvegicus); assay: Induction of recombinant HA-tagged rat CB2 receptor internalization expressed in CHOK1 cells at 10 uM measured after 1 hr by time-resolved flow cytometry relative to CP55940; format: functional, cell-based
# [16] = test system: Rattus norvegicus; assay: Toxicity in Sprague-Dawley rat assessed as decrease in core body temperature at 0.3 mg/kg, po measured after 60 mins by rectal probe method; format: organism-based; conditions: in vivo, 1 h
# T4 sequence (P21554 whole entry): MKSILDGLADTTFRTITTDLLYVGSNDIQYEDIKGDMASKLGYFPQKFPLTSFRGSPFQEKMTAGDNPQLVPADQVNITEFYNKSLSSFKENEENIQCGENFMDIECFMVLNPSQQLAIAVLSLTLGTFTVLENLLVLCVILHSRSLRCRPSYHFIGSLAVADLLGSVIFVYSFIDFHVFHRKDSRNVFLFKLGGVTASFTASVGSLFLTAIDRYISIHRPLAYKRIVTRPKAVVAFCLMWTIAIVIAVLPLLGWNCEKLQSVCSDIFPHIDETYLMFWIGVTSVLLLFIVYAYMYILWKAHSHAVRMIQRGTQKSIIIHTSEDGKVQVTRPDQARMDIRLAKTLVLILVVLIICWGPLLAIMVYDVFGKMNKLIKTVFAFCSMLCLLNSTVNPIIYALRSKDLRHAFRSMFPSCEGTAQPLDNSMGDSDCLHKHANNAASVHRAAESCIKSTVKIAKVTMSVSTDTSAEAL
# T2 sequence (P34972 whole entry): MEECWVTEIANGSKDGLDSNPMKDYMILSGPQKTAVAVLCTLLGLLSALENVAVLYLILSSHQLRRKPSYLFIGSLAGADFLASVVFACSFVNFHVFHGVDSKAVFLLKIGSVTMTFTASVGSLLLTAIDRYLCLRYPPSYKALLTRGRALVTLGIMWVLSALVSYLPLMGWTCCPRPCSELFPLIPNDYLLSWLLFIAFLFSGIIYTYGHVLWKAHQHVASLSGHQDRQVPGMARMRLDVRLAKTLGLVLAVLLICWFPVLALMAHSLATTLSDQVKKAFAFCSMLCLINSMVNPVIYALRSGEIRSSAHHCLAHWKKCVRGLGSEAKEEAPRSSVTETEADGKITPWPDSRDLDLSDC
# Sequence of Cannabinoid receptor 1 (Rattus norvegicus, UniProt P20272) (P20272 whole entry): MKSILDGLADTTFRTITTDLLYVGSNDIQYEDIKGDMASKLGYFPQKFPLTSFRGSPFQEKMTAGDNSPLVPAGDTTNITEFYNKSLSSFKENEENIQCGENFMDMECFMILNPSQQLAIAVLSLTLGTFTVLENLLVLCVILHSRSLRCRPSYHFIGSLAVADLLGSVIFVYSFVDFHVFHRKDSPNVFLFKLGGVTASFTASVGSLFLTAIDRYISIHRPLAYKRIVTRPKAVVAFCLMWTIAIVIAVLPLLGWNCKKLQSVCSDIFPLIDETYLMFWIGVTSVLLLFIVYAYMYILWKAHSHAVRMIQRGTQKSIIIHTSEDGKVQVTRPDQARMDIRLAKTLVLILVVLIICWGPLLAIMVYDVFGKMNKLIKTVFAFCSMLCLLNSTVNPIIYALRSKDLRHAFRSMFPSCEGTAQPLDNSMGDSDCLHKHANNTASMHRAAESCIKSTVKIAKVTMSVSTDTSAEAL
# Sequence of Cannabinoid receptor 1 (Rattus norvegicus) (P20272 whole entry): as above
SMILES,Emax [1],half-life [2],half-life [3],half-life [4],Emax [5],EC50 [6],EC50 [7],EC50 [8],EC50 [9],Emax [10],Emax [11],Activity [12],Activity [13],Kp at 2 h [14],Activity [15],Activity [16]
CC(C)(CO)NC(=O)c1nn(-c2cnccn2)c2c1C[C@H]1C[C@@H]21,85%,> 1 h,> 1 h,> 1 h,,,,,,,,,,,,
O=C(N[C@@H](CO)C(F)(F)F)c1nn(-c2c[n+]([O-])ccn2)c2c1C[C@@H]1C[C@H]21,107%,> 1 h,,> 1 h,119%,0.0172 µM,0.035 µM,> 10 µM,> 10 µM,,,,,,,
CC(C)(C)[C@@H](CF)NC(=O)c1nn(-c2c[n+]([O-])ccn2)c2c1C[C@@H]1C[C@H]21,97%,> 1 h,,> 1 h,107%,0.0012 µM,0.0015 µM,1.1 µM,0.84 µM,105%,107%,,,,,
O=C(N[C@H](CO)c1ccccc1)c1nn(-c2c[n+]([O-])ccn2)c2c1C[C@@H]1C[C@H]21,72%,> 1 h,,> 1 h,96%,,0.06 µM,> 10 µM,> 10 µM,,,,,,,
O=C(NC1(C(F)(F)F)CC1)c1nn(-c2c[n+]([O-])ccn2)c2c1C[C@@H]1C[C@H]21,103%,> 1 h,,> 1 h,,,0.0145 µM,> 10 µM,> 10 µM,,,,,,,
CC(C)(NC(=O)c1nn(-c2c[n+]([O-])ccn2)c2c1C[C@@H]1C[C@H]21)C(F)(F)F,98%,> 1 h,,> 1 h,108%,0.0023 µM,0.0063 µM,> 10 µM,> 10 µM,,,Non-Toxic,Non-Toxic,0.83,,
CC(C)(CO)NC(=O)c1nn(-c2ccc(F)cc2F)c2c1C[C@H]1C[C@@H]21,46%,,,,,,,,,,,,,,68%,
CC(C)(C)[C@H](CO)NC(=O)c1nn(-c2cnccn2)c2c1C[C@@H]1C[C@H]21,,,,,78%,0.56 µM,,> 10 µM,,,,,,,,
O=C(NC1(C(F)(F)F)CCC1)c1nn(-c2c[n+]([O-])ccn2)c2c1C[C@@H]1C[C@H]21,106%,> 1 h,,> 1 h,115%,0.0012 µM,0.0016 µM,> 10 µM,> 10 µM,,,,,,,
O=C(N[C@H](CO)C(F)(F)F)c1nn(-c2c[n+]([O-])ccn2)c2c1C[C@@H]1C[C@H]21,85%,> 1 h,,> 1 h,98%,0.28 µM,0.53 µM,> 10 µM,> 10 µM,,,,,,,
CC1(NC(=O)c2nn(-c3c[n+]([O-])ccn3)c3c2C[C@@H]2C[C@H]32)CC1,81%,,,,102%,0.091 µM,0.29 µM,> 10 µM,> 10 µM,,,,,,,
O=C(NC1(CO)CCCC1)c1nn(-c2c[n+]([O-])ccn2)c2c1C[C@@H]1C[C@H]21,106%,> 1 h,,> 1 h,112%,0.0056 µM,0.0068 µM,> 10 µM,> 10 µM,,,,,,,
CC(C)(C)[C@@H](CO)NC(=O)c1nn(-c2cnccn2)c2c1C[C@@H]1C[C@H]21,95%,> 1 h,0.4 h,> 1 h,107%,0.059 µM,0.053 µM,> 10 µM,> 10 µM,,,,,0.1,,
CCCCCCC(C)(C)c1ccc([C@@H]2C[C@H](O)CC[C@H]2CCCO)c(O)c1 [CP-55940],,,,,,,,,,,,,,,,Toxic
CC(C)[C@@H](CF)NC(=O)c1nn(-c2c[n+]([O-])ccn2)c2c1C[C@@H]1C[C@H]21,87%,> 1 h,,> 1 h,98%,0.0038 µM,0.0064 µM,6.1 µM,2.7 µM,96%,74%,,,,,
CC(C)[C@@H](CO)NC(=O)c1nn(-c2c[n+]([O-])ccn2)c2c1C[C@@H]1C[C@H]21,88%,> 1 h,,> 1 h,103%,0.046 µM,0.055 µM,> 10 µM,> 10 µM,,,,,,,
CC(C)(C)[C@@H](CO)NC(=O)c1nn(-c2cnccn2)c2c1C[C@H]1C[C@@H]21,78%,0.633 h,0.15 h,> 1 h,104%,0.026 µM,0.021 µM,> 10 µM,> 10 µM,,,,,,,

# From ChEMBL document CHEMBL4138258 (ACS Med Chem Lett, 2017)
